Measured values from ChEMBL document CHEMBL2016559, “Synthesis and cytotoxic activity evaluation of dihydrocucurbitacin B and cucurbitacin B derivatives” (Bioorg Med Chem, 2012).

Assays:
A549 [1] = assay: Ratio of IC50 for human A549 cells after 48 hrs to IC50 for human A549 cells after 72 hrs; type: functional
Summary of the method: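 Ratio of the 48 h to the 72 h IC50 in A549 cells. Both IC50s come from the MTT assay (1x10⁴ cells/well, 24 h attachment, then 48 h or 72 h compound exposure). Each was fitted by log(compound) vs normalized response nonlinear regression (variable slope), relative to untreated controls.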

A549 [2] = assay: Cytotoxicity against human A549 cells after 48 hrs by MTT assay; type: functional, cell-based; conditions: A549, 48 h
Summary of the method: (§1)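 A549 human NSCLC cells kept in MEM with 10% FBS, penicillin/streptomycin and amphotericin B at 37 °C under humidified 5% CO2. Seeded at 1x10⁴ cells/well and left 24 h, then exposed to a range of concentrations for 48 h or 72 h at 37 °C. MTT (1 mg/mL) added for 4 h, formazan dissolved in DMSO, absorbance read at 540 nm. IC50 taken against untreated controls by log(compound) vs normalized response (variable slope) fit, with 95% CI.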

A549 [3] = assay: Cytotoxicity against human A549 cells after 72 hrs by MTT assay; type: functional, cell-based; conditions: A549, 72 h; summary of the method: as §1

SMILES | Ratio IC50 (A549 [1]) | IC50 (A549 [2]) [µM] | IC50 (A549 [3]) [µM]
CC(=O)OC(C)(C)CCC(=O)[C@](C)(O)[C@H]1C(=O)C[C@@]2(C)[C@@H]3CC=C4[C@@H](C[C@H](O)C(=O)C4(C)C)[C@]3(C)C(=O)C[C@]12C | 2.1 | 54.4 | 26.5
CC(=O)OC(C)(C)CCC(=O)[C@](C)(O)[C@H]1C(=O)C[C@@]2(C)[C@@H]3CC=C4[C@@H](C=C(O)C(=O)C4(C)C)[C@]3(C)C(=O)C[C@]12C |  | > 100 | > 100
CC(=O)O[C@H]1C[C@@H]2C(=CC[C@@H]3[C@@]2(C)C(=O)C[C@]2(C)[C@@H]([C@@](C)(O)C(=O)CCC(C)(C)OC(C)=O)[C@H](OC(C)=O)C[C@@]32C)C(C)(C)C1=O |  | > 100 | 72.5
CC(=O)OC(C)(C)CCC(=O)[C@](C)(O)[C@H]1[C@H](OC(=O)CCC(=O)O)C[C@@]2(C)[C@@H]3CC=C4[C@@H](C[C@H](OC(=O)CCC(=O)O)C(=O)C4(C)C)[C@]3(C)C(=O)C[C@]12C |  | > 100 | > 100
CC(=O)O[C@H]1C[C@@H]2C(=CC[C@@H]3[C@@]2(C)C(=O)C[C@]2(C)[C@@H]([C@@](C)(O)C(=O)/C=C/C(C)(C)OC(C)=O)[C@H](OC(C)=O)C[C@@]32C)C(C)(C)C1=O | 5.5 | 14.7 | 2.64
CC(=O)OC(C)(C)CCC(=O)[C@](C)(O)[C@H]1[C@H](O)C[C@@]2(C)[C@@H]3CC=C4[C@@H](C[C@H](OC(=O)c5ccccc5)C(=O)C4(C)C)[C@]3(C)C(=O)C[C@]12C |  | > 100 | > 100
CC(=O)OC(C)(C)CCC(=O)[C@](C)(O)[C@H]1[C@H](OC(=O)c2ccccc2)C[C@@]2(C)[C@@H]3CC=C4[C@@H](C[C@H](OC(=O)c5ccccc5)C(=O)C4(C)C)[C@]3(C)C(=O)C[C@]12C |  | > 100 | > 100
CC(=O)OC(C)(C)CCC(=O)[C@](C)(O)[C@H]1[C@H](OC(=O)n2ccnc2)C[C@@]2(C)[C@@H]3CC=C4[C@@H](C[C@H](OC(=O)n5ccnc5)C(=O)C4(C)C)[C@]3(C)C(=O)C[C@]12C |  | > 100 | > 100
CC(=O)O[C@@H]1C[C@@]2(C)[C@@H]3CC=C4[C@@H](C[C@H](Sc5ccccc5)C(=O)C4(C)C)[C@]3(C)C(=O)C[C@]2(C)[C@H]1[C@@](C)(O)C(=O)CCC(C)(C)OC(C)=O |  | > 100 | > 100
CC(=O)O[C@@H]1C[C@@]2(C)[C@@H]3CC=C4[C@@H](C[C@H](SC(C)=O)C(=O)C4(C)C)[C@]3(C)C(=O)C[C@]2(C)[C@H]1[C@@](C)(O)C(=O)CCC(C)(C)OC(C)=O |  | > 100 | > 100
CC(=O)OC(C)(C)CCC(=O)[C@](C)(O)[C@H]1[C@H](O)C[C@@]2(C)[C@@H]3CC=C4[C@@H](Cc5sc(N)nc5C4(C)C)[C@]3(C)C(=O)C[C@]12C |  | > 100 | > 100
CC(=O)OC(C)(C)/C=C/C(=O)[C@](C)(O)[C@H]1[C@H](O)C[C@@]2(C)[C@@H]3CC=C4[C@@H](Cc5sc(N)nc5C4(C)C)[C@]3(C)C(=O)C[C@]12C | 2.5 | 28.8 | 11.5
CC(=O)OC(C)(C)CCC(=O)[C@](C)(O)[C@H]1[C@H](O)C[C@@]2(C)[C@@H]3CC=C4[C@@H](C[C@H](Br)C(=O)C4(C)C)[C@]3(C)C(=O)C[C@]12C | 1.2 | 34.9 | 29.1
CC(=O)OC(C)(C)/C=C/C(=O)[C@](C)(O)[C@H]1[C@H](O)C[C@@]2(C)[C@@H]3CC=C4[C@@H](C[C@H](Br)C(=O)C4(C)C)[C@]3(C)C(=O)C[C@]12C | 11.1 | 1.33 | 0.12
CC(=O)OC(C)(C)CCC(=O)[C@](C)(O)[C@H]1[C@H](O)C[C@@]2(C)[C@@H]3CC=C4[C@@H](C=C(N)C(=O)C4(C)C)[C@]3(C)C(=O)C[C@]12C |  | > 100 | > 100
CC(=O)O[C@@H]1C[C@@]2(C)[C@@H]3CC=C4[C@@H](C=C(N)C(=O)C4(C)C)[C@]3(C)C(=O)C[C@]2(C)[C@H]1[C@@](C)(O)C(=O)CCC(C)(C)OC(C)=O |  | > 100 | 55.2
CC(=O)OC(C)(C)/C=C/C(=O)[C@](C)(O)[C@H]1[C@H](O)C[C@@]2(C)[C@@H]3CC=C4[C@@H](C=C(N)C(=O)C4(C)C)[C@]3(C)C(=O)C[C@]12C | 3.5 | 0.42 | 0.12

SMILES | Ratio IC50 (A549 [1]) | IC50 (A549 [2]) [µM] | IC50 (A549 [3]) [µM]
CC(=O)OC(C)(C)CCC(=O)[C@](C)(O)[C@H]1[C@H](OC(=S)n2ccnc2)C[C@@]2(C)[C@@H]3CC=C4[C@@H](C[C@H](OC(=S)n5ccnc5)C(=O)C4(C)C)[C@]3(C)C(=O)C[C@]12C | 2.1 | 14.7 | 6.9
CC(=O)OC(C)(C)CCC(=O)[C@](C)(O)[C@H]1[C@H](O)C[C@@]2(C)[C@@H]3CC=C4[C@@H](CCC(=O)C4(C)C)[C@]3(C)C(=O)C[C@]12C |  | > 100 | 66.7
CC(=O)OC(C)(C)CCC(=O)[C@](C)(O)[C@H]1CC[C@@]2(C)[C@@H]3CC=C4[C@@H](CCC(=O)C4(C)C)[C@]3(C)C(=O)C[C@]12C |  | > 100 | 11.5
CC(=O)[C@H]1[C@H](OC(=O)c2ccccc2)C[C@@]2(C)[C@@H]3CC=C4[C@@H](C[C@H](OC(=O)c5ccccc5)[C@@H](O)C4(C)C)[C@]3(C)C(=O)C[C@]12C |  | > 100 | > 100
CC(=O)[C@H]1[C@H](O)C[C@@]2(C)[C@@H]3CC=C4[C@@H](C=C(O)C(=O)C4(C)C)[C@]3(C)C(=O)C[C@]12C |  | > 100 | > 100
CC(=O)OC(C)(C)/C=C/[C@H](O)[C@](C)(O)[C@H]1[C@H](O)C[C@@]2(C)[C@@H]3CC=C4[C@@H](C[C@H](O)[C@@H](O)C4(C)C)[C@]3(C)C(=O)C[C@]12C |  | > 100 | > 100
CC(=O)O[C@H]1C[C@@H]2C(=CC[C@@H]3[C@@]2(C)C(=O)C[C@]2(C)[C@@H]([C@@](C)(OC(=O)C(F)(F)F)C(=O)CCC(C)(C)OC(C)=O)[C@H](OC(C)=O)C[C@@]32C)C(C)(C)C1=O |  | > 100 | > 100
CC(=O)O[C@H]1C[C@@H]2C(=CC[C@@H]3[C@@]2(C)C(=O)C[C@]2(C)[C@@H]([C@@](C)(O)C(=O)CC=C(C)C)[C@H](OC(C)=O)C[C@@]32C)C(C)(C)C1=O |  | > 100 | 42.6
CC(=O)OC(C)(C)CCC(=O)[C@](C)(O)[C@H]1[C@H](O)C[C@@]2(C)[C@@H]3CC=C4[C@@H](C=CC(=O)C4(C)C)[C@]3(C)C(=O)C[C@]12C | 1.1 | 87.8 | 77.7
CC(=O)O[C@H]1C[C@@H]2C(=CC(=O)[C@@H]3[C@@]2(C)C(=O)C[C@]2(C)[C@@H]([C@@](C)(O)C(=O)CCC(C)(C)OC(C)=O)[C@H](OC(C)=O)C[C@@]32C)C(C)(C)C1=O |  | > 100 | > 100
CC(=O)OC(C)(C)CCC(=O)[C@](C)(O)[C@H]1[C@H](O)C[C@@]2(C)[C@@H]3CC=C4[C@@H](C=C(O)C(=O)C4(C)C)[C@]3(C)C(=O)C[C@]12C |  | > 100 | > 100
CC(=O)OC(C)(C)CCC(=O)[C@](C)(O)[C@H]1[C@H](O)C[C@@]2(C)[C@@H]3CC=C4[C@@H](C[C@H](O)C(=O)C4(C)C)[C@]3(C)C(=O)C[C@]12C [23,24-DIHYDROCUCURBITACIN B] | 1.6 | 19.9 | 12.1
CC(=O)OC(C)(C)/C=C/C(=O)[C@](C)(O)[C@H]1[C@H](O)C[C@@]2(C)[C@@H]3CC=C4[C@H](C[C@H](O)C(=O)C4(C)C)[C@]3(C)C(=O)C[C@]12C [CUCURBITACIN B] | 3.3 | 0.13 | 0.04
COc1cccc2c1C(=O)c1c(O)c3c(c(O)c1C2=O)C[C@@](O)(C(=O)CO)C[C@@H]3O[C@H]1C[C@H](N)[C@H](O)[C@H](C)O1 [DOXORUBICIN] | 3.1 | 3.69 | 1.18
CC(=O)[C@H]1[C@H](O)C[C@@]2(C)[C@@H]3CC=C4[C@@H](C[C@H](O)[C@@H](O)C4(C)C)[C@]3(C)C(=O)C[C@]12C [HEXANORCUCURBITACIN F] |  | > 100 | > 100
CC(=O)O[C@H]1C(=O)[C@@]2(C)[C@H]([C@H](OC(=O)c3ccccc3)[C@]3(O)C[C@H](OC(=O)[C@H](O)[C@@H](NC(=O)c4ccccc4)c4ccccc4)C(C)=C1C3(C)C)[C@]1(OC(C)=O)CO[C@@H]1C[C@@H]2O [PACLITAXEL] | 6.1 | 1.16 | 0.19
